Consider 28 compounds from ChEMBL document CHEMBL1141085, “Imidazole-4,5-dicarboxamide derivatives with antiproliferative activity against HL-60 cells” (J Med Chem, 2005).

For orientation: IC50 means the concentration needed to halve the response being measured.

SMILES strings stand for the structures.

Experiment [1] concerns HL-60. Description: Mean in vitro concentration to inhibit the metabolic activity of HL-60 cells after 2 days of incubation; n=3. Format: functional, cell-based. The settings on record: Homo sapiens, HL-60, 48 h. The gist of the method: (§1)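 Human HL-60 promyelocytic leukemia cells in RPMI 1640 with 8.25% FCS, 37 °C, 5% CO2. Seeded in triplicate at 12.5×10^4 (2-day) or 3.75×10^4 (4-day) cells/0.5 mL. Drug in DMSO (0.2% final), serial dilutions.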

The test system of experiment [2] is HL-60. The experiment can be described thus: Mean in vitro concentration to inhibit the metabolic activity of HL-60 cells after 4 days of incubation; n=3. Format: functional, cell-based. The conditions noted are these: Homo sapiens, HL-60, 96 h. A digest of the protocol: as §1

Turning to `COC(=O)[C@@H](NC(=O)c1[nH]cnc1C(=O)Nc1ccc(Cl)c(Cl)c1)C(C)C`, the IC50 in the experiment with HL-60 [1] and in the experiment with HL-60 [2] was over 62.5 µM throughout.
As for `COC(=O)[C@H](NC(=O)c1[nH]cnc1C(=O)Nc1ccc(Cl)c(Cl)c1)C(C)C`, the IC50 in the experiment with HL-60 [1] amounted to 8.5 µM; in the experiment with HL-60 [2], 4.9 µM.
In the case of `CCOC(=O)c1ccc(NC(=O)c2[nH]cnc2C(=O)N[C@H](C)C(=O)OC(C)(C)C)cc1`, the IC50 came out at 6.3 µM in the experiment with HL-60 [1] and 3.7 µM with HL-60 [2].
The matching figures for `CC(C)CNC(=O)c1[nH]cnc1C(=O)Nc1ccc(Cl)c(Cl)c1`: 14.7 µM and 7.2 µM.
On the same counts, the results for `C[C@@H](NC(=O)c1[nH]cnc1C(=O)Nc1ccccc1)C(=O)OC(C)(C)C` are 4.7 µM and 2.7 µM.
On to `O=C(NCc1ccccc1)c1nc[nH]c1C(=O)Nc1ccc(Cl)c(Cl)c1`, for which the IC50 in the experiment with HL-60 [1] came out at 11.5 µM; in the experiment with HL-60 [2] it was 7.4 µM.
The matching figures for `C[C@@H](NC(=O)c1[nH]cnc1C(=O)Nc1ccc(Cl)c(Cl)c1)C(=O)OC(C)(C)C`: 4.6 µM and 2.5 µM.
The matching figures for `O=C(Nc1ccc(Cl)c(Cl)c1)c1nc[nH]c1C(=O)NCc1ccc(Cl)cc1`: 16.2 µM and 8.8 µM.
The matching figures for `Cc1ccc(CNC(=O)c2[nH]cnc2C(=O)Nc2ccc(Cl)c(Cl)c2)cc1`: 21.4 µM and 15.2 µM.
In the case of `C[C@@H](c1ccccc1)N(C)C(=O)c1[nH]cnc1C(=O)Nc1ccc(Cl)c(Cl)c1`, the IC50 with HL-60 [1] was 75.5 µM; in the experiment on HL-60 [2] it was 56 µM.
On the same counts, the results for `O=C(NCCc1ccccc1)c1nc[nH]c1C(=O)Nc1ccc(Cl)c(Cl)c1` are 17.7 µM and 13.2 µM.
The matching figures for `CCCCCCNC(=O)c1[nH]cnc1C(=O)Nc1ccc(Cl)c(Cl)c1`: 14.6 µM and 7.8 µM.
On the same counts, the results for `Cc1ccc(NC(=O)c2nc[nH]c2C(=O)N[C@H](C)C(=O)OC(C)(C)C)cc1` are 6.3 µM and 3.5 µM.
Take `C[C@@H](NC(=O)c1[nH]cnc1C(=O)Nc1ccc(Cl)c(Cl)c1)c1ccccc1`: the IC50 in the experiment with HL-60 [1] is 8.8 µM; in the experiment with HL-60 [2], 5.9 µM.
Consider `COC(=O)[C@@H](NC(=O)c1[nH]cnc1C(=O)Nc1ccc(Cl)c(Cl)c1)c1ccccc1`, for which the IC50 came to 13.2 µM with HL-60 [1] and 6.8 µM in the experiment on HL-60 [2].
Turning to `C[C@@H](NC(=O)c1[nH]cnc1C(=O)Nc1cccc(Cl)c1)C(=O)OC(C)(C)C`, the IC50 amounted to 8.2 µM in the experiment with HL-60 [1] and 2.9 µM with HL-60 [2].
The matching figures for `C[C@H](c1ccccc1)N(C)C(=O)c1[nH]cnc1C(=O)Nc1ccc(Cl)c(Cl)c1`: 89.4 µM and 68.8 µM.
On the same counts, the results for `CC(C)(C)OC(=O)CNC(=O)c1[nH]cnc1C(=O)Nc1ccc(Cl)c(Cl)c1` are 49.8 µM and 25.4 µM.
On the same counts, the results for `COc1ccc(CNC(=O)c2[nH]cnc2C(=O)Nc2ccc(Cl)c(Cl)c2)cc1` are 24.3 µM and 18.3 µM.
For the compound `C[C@@H](NC(=O)c1[nH]cnc1C(=O)Nc1ccc(Cl)cc1)C(=O)OC(C)(C)C`, the IC50 was 6.6 µM with HL-60 [1] and 3.3 µM in the experiment with HL-60 [2].
Regarding `COC(=O)[C@@H](C)NC(=O)c1[nH]cnc1C(=O)Nc1ccc(Cl)c(Cl)c1`, the IC50 in the experiment with HL-60 [1] and with HL-60 [2] was over 62.5 µM in each case.
Take `COC(=O)[C@H](NC(=O)c1[nH]cnc1C(=O)Nc1ccc(Cl)c(Cl)c1)c1ccccc1`: the IC50 with HL-60 [1] amounted to 17.3 µM; with HL-60 [2], 10.8 µM.
The matching figures for `O=C(NCc1ccc(-c2ccccc2)cc1)c1nc[nH]c1C(=O)Nc1ccc(Cl)c(Cl)c1`: 7 µM and 2.9 µM.
On the same counts, the results for `CCCN(CCC)C(=O)c1[nH]cnc1C(=O)Nc1ccc(Cl)c(Cl)c1` are 379 µM and 38.9 µM.
As to `O=C(NC1CCCCC1)c1nc[nH]c1C(=O)Nc1ccc(Cl)c(Cl)c1`, the 50% inhibitory concentration (IC50) with HL-60 [1] came out at 33.1 µM; with HL-60 [2], 12.3 µM.
On to `C[C@H](NC(=O)c1[nH]cnc1C(=O)Nc1ccc(Cl)c(Cl)c1)c1ccccc1`, for which the concentration for half-maximal inhibition (IC50) with HL-60 [1] came out at 9.2 µM; in the experiment on HL-60 [2], 5.9 µM.
The matching figures for `C[C@H](NC(=O)c1[nH]cnc1C(=O)Nc1ccc(Cl)c(Cl)c1)C(=O)OC(C)(C)C`: 4.9 µM and 2.4 µM.
On the same counts, the results for `COc1ccc(NC(=O)c2[nH]cnc2C(=O)N[C@H](C)C(=O)OC(C)(C)C)cc1` are 6 µM and 3.1 µM.
